Screening results deposited in PubChem by several laboratories.
proKLK7 act: proKLK7 (human) activation, primary screen; activation, % at 7 µM; actives 0.9% (n = 370,000); AID 652039; purified proKLK7, EDANS-DABCYL substrate fluorescence; 100% is mature enzyme control, 0% vehicle;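 active means activation above the mean of all tested compounds plus 3 SD, computed per campaign excluding outliers beyond control limits, cut at about 13% in these data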
Runt-SMMHC FRET: Runt domain-CBFb-SMMHC interaction inhibition | Cerulean-Runt/Venus-CBFb-SMMHC FRET ratio 530/480, 1 h | inhibition, % at 20 µM | actives 0.74% (n = 220,000);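 active means mean inhibition across duplicate retests at 20 µM reaching about 50%, limit read from the data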;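 further: 0% = DMSO wells and 100% = wells with excess untagged CBFb-SMMHC; inhibitors lower the FRET ratio by blocking Runt binding to CBFb-SMMHC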
Target sequence (Q01196 whole entry, looked up, the tested form may be a part): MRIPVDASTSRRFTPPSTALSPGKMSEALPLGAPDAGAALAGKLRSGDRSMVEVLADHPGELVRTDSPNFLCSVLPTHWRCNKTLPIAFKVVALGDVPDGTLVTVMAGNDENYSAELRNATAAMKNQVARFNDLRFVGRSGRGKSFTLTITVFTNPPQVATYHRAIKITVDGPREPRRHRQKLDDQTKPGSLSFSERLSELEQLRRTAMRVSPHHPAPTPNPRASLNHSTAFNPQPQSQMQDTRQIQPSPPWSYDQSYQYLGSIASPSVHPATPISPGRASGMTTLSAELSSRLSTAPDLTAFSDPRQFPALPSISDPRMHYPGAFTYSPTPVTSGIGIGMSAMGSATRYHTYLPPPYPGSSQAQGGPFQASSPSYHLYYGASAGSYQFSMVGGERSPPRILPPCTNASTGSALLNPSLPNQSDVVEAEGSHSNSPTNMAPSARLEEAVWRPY
Target sequence (Q13951 whole entry, looked up, the tested form may be a part): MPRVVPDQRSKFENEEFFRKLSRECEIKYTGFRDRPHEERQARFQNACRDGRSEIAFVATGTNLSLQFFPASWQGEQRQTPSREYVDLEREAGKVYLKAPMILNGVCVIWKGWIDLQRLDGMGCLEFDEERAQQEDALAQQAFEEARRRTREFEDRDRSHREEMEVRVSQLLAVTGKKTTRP
RanGTP-Impb inh: disruptors of Ran-importin-beta complex formation – biochemical, FRET, CFP-Ran, YFP-importin-beta, homogeneous, primary screen; cell-free CFP-Ran/YFP-importin-beta FRET ratio; inhibition, % (no concentration beside the values); actives 1.1% (n = 300,000);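 active means more than half of the replicate wells show a fall in the fluorescence ratio signal beyond about 16%, limit read from the data, passing the limit was not always enough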;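 further: 0% = DMSO wells and 100% = Ran loaded with GDP instead of GTP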
AI-2 QS modul: Vibrio harveyi AI-2 quorum sensing modulation; actives 0.4% (n = 300,000); activity change, % at 7.5 µM; Vibrio harveyi JMH597 AI-2 luminescence/OD600 ratio, 9 h; stronger effect = lower value; strain lacks LuxN and CqsS sensors; 0 = neutral-control median; AID 2094; in the data active means activity change below about -75%, passing the limit was not always enough;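 further: luminescence divided by OD600 gain over 9 h not by final OD600 alone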
Runt-CBFb FRET: inhibitors of human RUNX1 Runt domain binding to CBFb; Cerulean-Runt/Venus-CBFb FRET ratio 530/480, 1 h; inhibition, % at 20 µM; actives 0.46% (n = 220,000);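 active means inhibition over about 50% at 20 µM in the single-dose screen, limit read from the data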;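 further: 0% = DMSO wells and 100% = excess unlabeled CBFb competitor control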
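Assay system: Cerulean-Runt domain / Medium: Tris 50 mM pH 7.5, KCl, K2SO4, 0.01% BSA / Timing: protein complex preformed 1 h, compound exposure 1 h, room temperature, dark / Measured by: FRET, excitation 422 nm, emission at 530 and 480 nm / Evaluation: loss of energy transfer signal / Control set: 5 µM unlabeled CBFb as full-inhibition high control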
Wee1 stabilizer: human Wee1 degradation inhibition, primary screen | P30291 | HeLa Luc-Wee1K328M stability, luciferase luminescence; 100% = proteasome inhibitor MG132 effect | reporter increase, % at 5 µM | actives 1.2% (n = 220,000) | AID 1321;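 active means activation above the mean of all tested compounds plus 3 SD, set per screening run, cut at about 8.8% in these data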;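 further: cells exposed to compound for 20 h before luminescence read; 0% = DMSO alone and 100% = MG132 at 30 µM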
YIC counter: counter-screen: alters YIC FRET probe signal. IC50, µM. Purified YIC probe, intramolecular FRET ratio YFP/CFP. shares compounds with RanGTP-Impb inh. actives 40% (n = 1,000);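 active means fitted half-maximal inhibitory concentration no more than tenfold above the top dose tested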
* = called active by the depositor; i = inactive; ? = inconclusive; · = not tested or not shown. Rows were chosen to be rich in hits. Some 2.9% of all compounds tested hit in one or more screens of this group.

SMILES	proKLK7 act	Runt-SMMHC FRET	RanGTP-Impb inh	AI-2 QS modul	Runt-CBFb FRET	Wee1 stabilizer	YIC counter
Cc1oc2c(c(C)cc3oc(=O)c(CC(=O)N[C@@H](CC(C)C)C(=O)O)c(C)c32)c1C	5	·	4	-2	·	·	·
C#CCN1C(=O)S/C(=C\c2ccc(-c3ccc(C(=O)O)cc3C)o2)C1=O	0	·	?	18	·	·	·
O=C(c1ccco1)N1CCN(c2cc(=O)n(-c3ccc(Cl)cc3)c(=O)[nH]2)CC1	0	2	48*	17	0	-2	>50
N#Cc1ccc(S(=O)(=O)N2CCCc3nc(-c4ccccc4)ccc32)cc1	1	·	·	·	·	·	·
CCOc1ccccc1C(=O)OCC(=O)Nc1cccc(S(=O)(=O)NC2=NCCCCC2)c1	0	·	·	·	·	·	·
COc1ccc(C2c3sc(=O)[nH]c3SC3C4CCC(C4)C23)cc1 (configuration not stated)	0	4	5	7	14	-2	·
CCNc1nnc(CSc2nc3ccccc3s2)s1	-1	3	18*	-18	0	1	>50
COc1ccc2cc(C(=O)N/N=C/c3sc4ccccc4c3O)ccc2c1	0	-175	22*	21	-39	4	i
COC(=O)c1c(-c2ccccc2OC)sc2cc3c(cc12)OCO3	-40	·	·	·	·	·	·
COc1ccc(-c2noc(Cc3ccc(Cl)cc3)n2)cc1OC	1	-107	4	-10	-10	3	·
COc1ccc(OC)c(N(CC(=O)O)S(=O)(=O)c2ccc(OC)c(OC)c2)c1	0	1	21*	-3	0	3	>50
CCN(C(=O)c1ccc(Cl)cc1[N+](=O)[O-])c1ccccc1C	0	2	19*	-6	0	3	>50
COc1cccc2c1CCc1c-2nc2ccccc2c1C(=O)O	0	·	3	12	·	·	·
COc1cc(C2C(C#N)=C(N)N(c3cccnc3)C3=C2C(=O)CCC3)ccc1O (configuration not stated)	0	-13	14	15	2	0	·
C#CCOc1ccc(C2C3=C(CC(C)(C)CC3=O)N(CC(=O)O)C3=C2C(=O)CC(C)(C)C3)cc1OC	0	·	22*	16	·	·	39*
CN1CCc2c(sc(NC(=O)c3ccc(S(=O)(=O)N4CCOCC4)cc3)c2C(N)=O)C1	·	2	19*	14	1	-1	46*
CC(C)C[C@@H]1COc2cccc(N3CCCC3)c2S(=O)(=O)N1	1	·	·	·	·	·	·
COc1ccccc1CNS(=O)(=O)CCNCc1ccco1	0	·	·	·	·	·	·
COc1ccc(CCn2c(C)nc3ccccc3c2=O)cc1OC	0	-1	23*	6	2	-2	>50
NC(=O)c1ccc(F)cc1	0	·	17*	-2	·	2	>50
Cc1nc(Nc2cnc(/C=C/c3cc(C(=O)Nc4cccc(C(F)(F)F)c4)ccc3C)cn2)cc(N2CCNCC2)n1	·	·	41*	31	·	·	18*
COc1cc2sc3ccc(C#CC4(O)CCCCC4)cc3c(=O)c2cc1OC	-1	·	32*	31	·	·	26*
NC(=O)CN(Cc1ccccc1)S(=O)(=O)c1ccc2c(c1)OCCO2	0	·	19*	7	·	·	>50
COC(=O)c1cc2c(c3c4cc(C)ccc4n(S(=O)(=O)c4cccc(C)c4)c13)C(=O)N(Cc1ccc(N(C)C)cc1)C2	-1	·	·	·	·	·	·
COc1ccc(OC)c(C2=NOC(C(=O)N3CCN(c4ccccc4)CC3)C2)c1 (configuration not stated)	0	1	0	17	1	0	·
